Data taken from ChEMBL document CHEMBL4811253, “Flavonoid-triazolyl hybrids as potential anti-hepatitis C virus agents: Synthesis and biological evaluation” (Eur J Med Chem, 2021).
The source made the active and inactive calls. The rule behind the calls is not given here.

Experiments:
[1] = system: Huh-7; experiment: Cytotoxicity against human Huh7 cells assessed as reduction in cell viability at 100 ug/ml incubated for 72 hrs by XTT assay; type: cell-based; conditions: huh-7, 72 h, dose 100 µg/ml
Summary of the method: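 Huh7 cells (1 × 10⁴/well) seeded overnight, exposed to compound at 100 µg/mL for 72 h; viability by XTT (Cell Proliferation Kit II) per the kit instructions. Cells grown in DMEM with 10% FBS, 37 °C, 5% CO₂.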

[2] = system: Hepatitis C virus; experiment: Antiviral activity against HCV JFH-1 in Huh7 cells assessed as reduction in NS3 protein expression by Western blotting analysis; type: functional, organism-based; conditions: Hepacivirus hominis, Huh-7, dose 1-100 µM
Summary of the method: (§1)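 Huh7 cells treated with compound at 1, 10 and 100 µM (concentrations as stated in text). Lysates in RIPA buffer, heated with Laemmli buffer at 95 °C for 10 min. Western blot probed with anti-NS3 (1/1000), anti-Core (1/3000) and anti-GAPDH (1/1000), HRP secondary antibodies, chemiluminescence detection.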

[3] = system: Hepatitis C virus; experiment: Antiviral activity against HCV JFH-1 infected in Huh7 cells overexpressing mCherry-NLS-IPS protein at 100 ug/ml pre-infected with virus for 6 hrs followed by compound addition for 72 hrs by fluorescence assay; type: functional, organism-based; conditions: Hepacivirus hominis, Huh-7, dose 100.0 µg/ml
Summary of the method: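 Huh7 cells carrying mCherry-NLS-IPS were made by transducing them with a recombinant virus from 293T cells (VSV-G, Pol and mCherry-NLS-IPS1 plasmids). These cells were seeded at 5×10⁴ per well overnight in DMEM with 10% FBS at 37 °C and 5% CO₂, then infected with HCV JFH1 (MOI 1) for 6 h. After washing they were cultured with compound for 72 h, with sofosbuvir as positive control. The readout was microscopic imaging of red fluorescence shifting from cytoplasm to nucleus after NS3/4A cleavage.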

[4] = system: Hepatitis C virus; experiment: Antiviral activity against HCV JFH-1 in Huh7 cells infected with supernatant from 72 hrs at 100 ug/ml compound treated Huh7 cells with HCV JFH-1 infection assessed as inhibition of HCV progeny virus production by measuring viral RNA level measured after 48 hrs post re-infection by RT-PCR analysis; type: functional, organism-based; conditions: Hepacivirus hominis, Huh-7, dose 100.0 µg/ml, time 120.0 hrs
Summary of the method: (§2)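 Huh7 cells (1 × 10⁴/well, overnight) infected with HCV at MOI 0.1 for 6 h, virus washed out, then compound for 72 h (single 100 µg/mL screen; or 1, 3, 10, 30 µM dose series). Supernatant used to reinfect fresh Huh7 cells; 48 h later total RNA column-extracted and HCV RNA quantified by real-time RT-PCR. IFNa 10 U/mL as reference.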

[5] = system: Hepatitis C virus; experiment: Antiviral activity against HCV JFH-1 in Huh7 cells assessed as reduction in HCV core protein expression by Western blotting analysis; type: functional, organism-based; conditions: Hepacivirus hominis, Huh-7, dose 1-100 µM; summary of the method: as §1
[6] = system: Hepatitis C virus; experiment: Antiviral activity against HCV JFH-1 infected in Huh7 cells assessed as inhibition of HCV replication at 10 uM after 72 hrs by luciferase reporter gene assay; type: functional, organism-based; conditions: Hepacivirus hominis, Huh-7
Summary of the method: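 Huh7 cells transfected with subgenomic JFH1 replicon carrying luciferase (SGR-Luc-JFH1), then treated with compound; luciferase activity in cell extracts read after 72 h.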

[7] = system: Hepatitis C virus; experiment: Antiviral activity against HCV JFH-1 in Huh7 cells infected with supernatant from 3 days compound treated Huh7 cells with HCV JFH-1 infection assessed as reduction in HCV production by measuring viral RNA level measured after 48 hrs post re-infection by RT-PCR analysis; type: functional, organism-based; conditions: for Activity: Hepacivirus hominis, Huh-7, time 3.0 day; for IC50: JFH-1, Huh-7; summary of the method: as §2
[8] = system: Hepatitis C virus; experiment: Antiviral activity against HCV pseudo-particle infected in human Huh-7 cells assessed as inhibition of viral entry at 10 uM incubated for 24 hrs prior to infection and measured after 48 hrs post infection by bright Glo-luciferase reporter gene assay; type: functional, Hepacivirus hominis, JFH-1; design: scale not given: the % may be the effect or the level left
Summary of the method: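 Huh-7 cells (5 × 10³/well) pretreated with compound for 24 h, then infected with HCV pseudoparticles. Virus and compound washed out after 6 h of infection. Luciferase read with Bright-Glo reagent 48 h later.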

[9] = system: Hepatitis C virus; experiment: Antiviral activity against wild-type HCV infected in human Huh-7 cells assessed as inhibition of viral entry at 10 uM incubated for 24 hrs prior to infection and measured after 48 hrs post infection by RT-PCR; conditions: Hepacivirus hominis, JFH-1
[10] = system: Hepatitis C virus; experiment: Antiviral activity against HCV JFH-1 in Huh7 cells infected with supernatant from 3 days at 30 uM of compound treated Huh7 cells with HCV JFH-1 infection assessed as reduction in HCV production by measuring viral RNA level measured after 48 hrs post re-infection by RT-PCR analysis; type: functional, organism-based; conditions: Hepacivirus hominis, Huh-7, time 120.0 hrs; summary of the method: as §2

For `CC1(C)C=Cc2cc(C3CC(=O)c4ccc(O)cc4O3)ccc2O1` (stereo not drawn), the Activity [1] was “Non-Toxic”.

For `CC1(C)C=Cc2cc(C3CC(=O)c4ccc(OCc5cn(Cc6ccc(C(F)(F)F)cc6)nn5)cc4O3)ccc2O1` (stereo not drawn), the Activity [1] was “Non-Toxic”.

In the case of `CCCCCCCCCn1cc(COc2ccc3c(c2)OC(c2ccc4c(c2)C=CC(C)(C)O4)CC3=O)nn1` (stereo not drawn), the Activity [1] is reported as “Non-Toxic”.

For `CC1(C)C=Cc2cc(C3CC(=O)c4ccc(OCc5cn(Cc6cccc(F)c6)nn5)cc4O3)ccc2O1` (stereo not drawn), the Activity [1] was “Non-Toxic”.

For `CC1(C)C=Cc2cc(C3CC(=O)c4ccc(OCc5cn(Cc6ccccc6F)nn5)cc4O3)ccc2O1` (stereo not drawn), the Activity [1] was “Non-Toxic”.

In the case of `CC1(C)C=Cc2cc(C3CC(=O)c4ccc(OCc5cn(Cc6ccc(Br)cc6)nn5)cc4O3)ccc2O1` (stereo not drawn), the Activity [2] is reported as “Dose-Dependent Effect”, the Activity [3] is reported as “Active” and the Activity [4] is reported as “Active”. For the same molecule, the Activity [5] was “Dose-Dependent Effect” and the Activity [1] was “Non-Toxic”.

For `CCCCCCn1cc(COc2ccc3c(c2)OC(c2ccc4c(c2)C=CC(C)(C)O4)CC3=O)nn1` (stereo not drawn), the Activity [3] was “Active”, the Activity [4] was “Active” and the Activity [1] was “Non-Toxic”.

With `CC1(C)C=Cc2cc(C3CC(=O)c4ccc(OCc5cn(Cc6ccccc6Cl)nn5)cc4O3)ccc2O1` (stereo not drawn) the Activity [6] was “inactive”, the Activity [7] was “Dose-Dependent Effect” and the IC50 [7] was 5.29 µM. The Activity [8] was 34%, the Activity [2] was “Dose-Dependent Effect” and the Activity [3] was “Active”. The Activity [4] was “Active”, the Activity [9] was “Active” and the Activity [5] was “Dose-Dependent Effect”. The Activity [1] was “Non-Toxic” and the Activity [10] was “Active”.

`COc1cccc(Cn2cc(COc3ccc4c(c3)OC(c3ccc5c(c3)C=CC(C)(C)O5)CC4=O)nn2)c1` (stereo not drawn) was tested, and the Activity [1] was “Non-Toxic”.

For `CC1(C)C=Cc2cc(C3CC(=O)c4ccc(OCc5cn(Cc6ccc([N+](=O)[O-])cc6)nn5)cc4O3)ccc2O1` (stereo not drawn), the Activity [1] was “Non-Toxic”.

`CC1(C)C=Cc2cc(C3CC(=O)c4ccc(OCc5cn(Cc6ccncc6)nn5)cc4O3)ccc2O1` (stereo not drawn) was tested, and the Activity [1] was “Toxic”.

For `Cn1cc(COc2ccc3c(c2)OC(c2ccc4c(c2)C=CC(C)(C)O4)CC3=O)nn1` (stereo not drawn), the Activity [1] was “Non-Toxic”.

With `CCCCn1cc(COc2ccc3c(c2)OC(c2ccc4c(c2)C=CC(C)(C)O4)CC3=O)nn1` (stereo not drawn) the Activity [1] was “Non-Toxic”.

`CCn1cc(COc2ccc3c(c2)OC(c2ccc4c(c2)C=CC(C)(C)O4)CC3=O)nn1` (stereo not drawn) was tested, and the Activity [1] was “Non-Toxic”.

In the case of `CCCCCn1cc(COc2ccc3c(c2)OC(c2ccc4c(c2)C=CC(C)(C)O4)CC3=O)nn1` (stereo not drawn), the Activity [3] is reported as “Active”, the Activity [4] is reported as “Active” and the Activity [1] is reported as “Non-Toxic”.

In the case of `CC1(C)C=Cc2cc(C3CC(=O)c4ccc(OCc5cn(Cc6ccc(F)cc6)nn5)cc4O3)ccc2O1` (stereo not drawn), the Activity [6] is reported as “inactive”, the Activity [7] is reported as “Dose-Dependent Effect” and the IC50 [7] is reported as 9 µM. For the same molecule, the Activity [8] was 52%, the Activity [2] was “Dose-Dependent Effect” and the Activity [3] was “Active”. The Activity [4] was “Active”, the Activity [9] was “Active” and the Activity [5] was “Dose-Dependent Effect”. The Activity [1] was “Non-Toxic” and the Activity [10] was “Active”.

With `Cc1ccc(Cn2cc(COc3ccc4c(c3)OC(c3ccc5c(c3)C=CC(C)(C)O5)CC4=O)nn2)cc1` (stereo not drawn) the Activity [1] was “Non-Toxic”.

For `COc1cc(Cn2cc(COc3ccc4c(c3)OC(c3ccc5c(c3)C=CC(C)(C)O5)CC4=O)nn2)cc(OC)c1` (stereo not drawn), the Activity [1] was “Non-Toxic”.

With `CC1(C)C=Cc2cc(C3CC(=O)c4ccc(OCc5cn(Cc6cc(Cl)cc(Cl)c6)nn5)cc4O3)ccc2O1` (stereo not drawn) the Activity [1] was “Non-Toxic”.

With `CC1(C)C=Cc2cc(C3CC(=O)c4ccc(OCc5cn(Cc6ccccc6)nn5)cc4O3)ccc2O1` (stereo not drawn) the Activity [1] was “Toxic”.
